The text below walks through data of ChEMBL document CHEMBL1671867, “Novel polymyxin derivatives carrying only three positive charges are effective antibacterial agents” (Antimicrob Agents Chemother, 2008).

For orientation: MIC means the least concentration at which growth counts as inhibited.

Common to all, as to type: functional
The test system of assay [1] is Escherichia coli. In words: Antibacterial activity against Escherichia coli ATCC […] by CLSI M7-A7 agar dilution method. In general terms: Agar dilution tests growth on a series of plates holding different concentrations.
For assay [2], the system named is Escherichia coli. In words: Antibacterial activity against Escherichia coli IH3080 assessed as growth inhibition at 10 ug after 18 hrs by […] in presence of 1 ug/ml rifampin.
The test system of assay [3] is Escherichia coli. In words: Antibacterial activity against Escherichia coli IH3080 assessed as growth inhibition at 10 ug after 18 hrs by […].
Assay [4] deals with Escherichia coli. Nature of the assay: Antibacterial activity against Escherichia coli IH3080 assessed as reduction in bacterial count at 2 ug/ml using 2 day old compound stock solution. Also noted: scale not given: the % may be the effect or the level left.
Assay [5] concerns Candida albicans. In words: Antibacterial activity against Candida albicans ATCC 28366 by CLSI M7-A7 agar dilution method.
Assay [6] concerns Staphylococcus aureus. Nature of the assay: Antibacterial activity against Staphylococcus aureus ATCC 25923 by CLSI M7-A7 agar dilution method. In short, it runs like this:
(§1)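 Agar dilution on Mueller-Hinton agar with test substance at 0.25 to 32 μg/ml in twofold steps. Spots of about 10^4 CFU applied with a multipoint inoculator.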

The test system of assay [7] is Escherichia coli. In words: Antibacterial activity against Escherichia coli SC 9253 by CLSI M7-A7 agar dilution method. The gist of the method: as §1
The test system of assay [8] is Escherichia coli. Nature of the assay: Antibacterial activity against Escherichia coli SC 9252 by CLSI M7-A7 agar dilution method.
Assay [9] relates to Pseudomonas aeruginosa. Nature of the assay: Antibacterial activity against Pseudomonas aeruginosa ATCC 27853 by CLSI M7-A7 agar dilution method. The gist of the method:
as §1

Assay [10] deals with Acinetobacter baumannii. In words: Antibacterial activity against Acinetobacter baumannii by CLSI M7-A7 agar dilution method.
Assay [11] has as its system Serratia marcescens. In words: Antibacterial activity against Serratia marcescens ATCC 8100 by CLSI M7-A7 agar dilution method. The gist of the method: as §1
Assay [12] has as its system Acinetobacter baumannii. In words: Antibacterial activity against Acinetobacter baumannii ATCC 19606 by CLSI M7-A7 agar dilution method.
The test system of assay [13] is Citrobacter freundii. In words: Antibacterial activity against Citrobacter freundii ATCC 8090 by CLSI M7-A7 agar dilution method.
In assay [14] the test system is Enterobacter cloacae. Nature of the assay: Antibacterial activity against Enterobacter cloacae by CLSI M7-A7 agar dilution method.
In assay [15] the test system is Enterobacter cloacae. Nature of the assay: Antibacterial activity against Enterobacter cloacae CCUG52947 by CLSI M7-A7 agar dilution method.
The subject of assay [16] is Enterobacter cloacae. In words: Antibacterial activity against Enterobacter cloacae ATCC 23355 by CLSI M7-A7 agar dilution method.
In assay [17] the test system is Klebsiella oxytoca. In words: Antibacterial activity against Klebsiella oxytoca CCUG51683 by CLSI M7-A7 agar dilution method. In short, it runs like this:
as §1

In assay [18] the test system is Klebsiella oxytoca. In words: Antibacterial activity against Klebsiella oxytoca ATCC 13182 by CLSI M7-A7 agar dilution method. The gist of the method: as §1
The test system of assay [19] is Klebsiella pneumoniae. Nature of the assay: Antibacterial activity against Klebsiella pneumoniae by CLSI M7-A7 agar dilution method. The gist of the method: as §1
Assay [20] concerns Escherichia coli. Nature of the assay: Antibacterial activity against Escherichia coli by CLSI M7-A7 agar dilution method. The gist of the method: as §1
Assay [21] concerns Klebsiella pneumoniae. Nature of the assay: Antibacterial activity against Klebsiella pneumoniae CCUG45421 by CLSI M7-A7 agar dilution method. The gist of the method:
as §1

In assay [22] the test system is Escherichia coli. Nature of the assay: Antibacterial activity against Escherichia coli IH3080 by CLSI M7-A7 agar dilution method.

Molecules are shown by their SMILES. Values after ≈ are worked out from the molar mass of the structure shown.

Turning to `CCCCCCCC(=O)N[C@H](C(=O)N[C@H](CO)C(=O)N[C@H]1CCNC(=O)[C@H]([C@@H](C)O)NC(=O)[C@H](CCN)NC(=O)[C@H](CCN)NC(=O)[C@H](CC(C)C)NC(=O)[C@@H](Cc2ccccc2)NC(=O)[C@H](CCN)NC1=O)[C@@H](C)O`, the MIC is 1 µg/mL (≈ 0.929 µM) in assay [1]; > 32 µg/mL in [5]; > 32 µg/mL in assay [6]; > 32 µg/mL in assay [7]; 32 µg/mL (≈ 29.7 µM) in [8]; 8 µg/mL (≈ 7.43 µM) in assay [9]. The MIC in assay [10] was 4 µg/mL (≈ 3.72 µM); in assay [11] it was > 32 µg/mL; in assay [12], 8 µg/mL (≈ 7.43 µM); in [13], 2 µg/mL (≈ 1.86 µM); in [14] it was 2 µg/mL (≈ 1.86 µM); in assay [15], 2 µg/mL (≈ 1.86 µM). In addition, the MIC in assay [16] amounted to 2 µg/mL (≈ 1.86 µM); in assay [17] it was 2 µg/mL (≈ 1.86 µM); in assay [18] it was 2 µg/mL (≈ 1.86 µM); in assay [19], 1 µg/mL (≈ 0.929 µM); in [20] it was 0.5 µg/mL (≈ 0.465 µM); in assay [21] it was 4 µg/mL (≈ 3.72 µM). In assay [22], this molecule came in with an MIC of 1 µg/mL (≈ 0.929 µM). Moreover, the results for the “inhibition zone (IZ)” value in assay [2] and in [3] were 214 mm2 and 171 mm2, respectively. Besides, the Activity in assay [4] was found to be 98%.
Turning to `CCCCCCCC(=O)N[C@H](C(=O)N[C@H](CO)C(=O)N[C@H]1CCNC(=O)[C@H]([C@@H](C)O)NC(=O)[C@H](CCN)NC(=O)[C@H](CCN)NC(=O)[C@H](CC(C)C)NC(=O)[C@@H](Cc2ccccc2)NC(=O)[C@H](CCN)NC1=O)[C@@H](C)O.CS(=O)(=O)[O-].[Na+]`, the Activity in [4] is listed as 90%.
